Screens: PubChem BioAssay, several laboratories
Platelet DG rel: modulates dense granule release in human platelets | human platelet-rich plasma, SFLLRN dense granule ATP release, luminescence | inhibition, %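 (compounds screened at 7.5 µM in platelet-rich plasma)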 | actives 0.22% (n = 300,000) | AID 1663;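 active = mean replicate score, as percent of positive control, at or above 50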
SENP7 inh: inhibitors of human SENP7 protease; Q9BQF6; recombinant SENP7, Z-RLRGG-aminoluciferin luminescence, 40 min; inhibition, % at 5 µM; actives 1.5% (n = 330,000); AID 434973;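 active = inhibition above about 50% at the single test dose, limit read from the data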
SENP8 block-1: blocks human SENP8 cleavage of Nedd8 substrate. Q96LD8. recombinant SENP8, Nedd8 substrate fluorescence. inhibition, % at 20 µM. actives 0.64% (n = 360,000); in the data active = inhibition mostly above about 40%, no sharp cut-off; inactive = mostly below about 27%
Target sequence (Q96LD8 whole entry, looked up): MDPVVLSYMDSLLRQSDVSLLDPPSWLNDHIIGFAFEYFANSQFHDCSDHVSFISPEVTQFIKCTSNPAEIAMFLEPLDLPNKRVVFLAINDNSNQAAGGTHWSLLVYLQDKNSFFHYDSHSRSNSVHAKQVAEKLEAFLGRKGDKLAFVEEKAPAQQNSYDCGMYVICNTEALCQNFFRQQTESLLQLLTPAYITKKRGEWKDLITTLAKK
SENP8 block-2: blocks the human protease SENP8. AID 2540. purified SENP8, Z-RLRGG-aminoluciferin cleavage, luminescence. inhibition, % at 10 µM. actives 1.2% (n = 330,000); in the data active = inhibition above about 50%
SENP6 block: inhibitors of human SENP6 protease | Recombinant SENP6 catalytic domain, aminoluciferin luminescence | actives 1.8% (n = 330,000) | inhibition, % at 10 µM;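 active = inhibition above about 50% at the single tested dose, limit read from the data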
SENP1 inh: SENP1 (human) catalytic domain inhibition. recombinant SENP1 catalytic domain, CyPet-SUMO1-YPet FRET cleavage. AID 624204. Q9P0U3. actives 0.21% (n = 360,000). inhibition, % at 10 µM;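 active = inhibition at least 30% at 10 µM, raw YFP signal under a set limit, fluorescence ratio 0.5 to 1.5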
Target sequence (Q9P0U3 419-644 limits assumed): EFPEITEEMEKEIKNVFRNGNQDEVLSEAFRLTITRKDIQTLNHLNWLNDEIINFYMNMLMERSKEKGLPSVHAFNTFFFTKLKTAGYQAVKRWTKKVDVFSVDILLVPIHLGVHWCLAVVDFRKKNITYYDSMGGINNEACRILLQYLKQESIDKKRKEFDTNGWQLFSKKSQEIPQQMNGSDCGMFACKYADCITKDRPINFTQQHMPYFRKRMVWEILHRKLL
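Assay system – human recombinant His6-tagged SENP1 catalytic domain enzyme · Input – SENP1 enzyme, 20 pM final · Buffer or medium – Tris pH 8 buffer plus EDTA, NaCl, BME, BSA, NP40, catalase · Schedule – 50 min reaction at room temperature · Technique – FRET read of cyan and yellow fluorescence · Control set – no-enzyme wells low, DMSO-plus-enzyme wells high control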
Hits are given with their value; 0 = inactive; - = no result shown. The list is not random: actives were taken first. Their share in the collection is about 2.6%.

SMILES	Platelet DG rel	SENP7 inh	SENP8 block-1	SENP8 block-2	SENP6 block	SENP1 inh
O=C(OCc1cn([C@H]2CN(Cc3cccs3)[C@@H](c3ccc(Cl)cc3)C[C@@H]2O)nn1)c1ccccc1	-	-	0	-	-	0
CCOC(=O)/C(N=Nc1sc(C(=O)OCC)c(C)c1C(=O)OCC)=C(\C)O	0	0	-	0	0	-
CC(C)Oc1ccc(CNC(=O)c2ccc3c(c2)N(C)CCS3)cc1	57	0	0	0	0	0
COc1cc(/C=C2\C(=O)N(c3ccccc3)N=C2C)ccc1Oc1ccc([N+](=O)[O-])cc1[N+](=O)[O-]	-	-	58	-	-	0
CCO/C=C1/C(=O)N(c2ccccc2OC)C(=O)c2ccccc21	0	0	0	0	0	0
Cc1cc(CN2CCCCC2)oc1C(=O)O	0	0	0	0	0	0
Cc1cc(C)c(NN=c2c(=O)c3ccccc3c2=O)c(C)c1	0	0	0	0	0	0
Cc1ccc(C)c(S(=O)(=O)C(C#N)c2nc3ccccc3nc2N2CCOCC2)c1 (stereo not drawn)	0	0	0	0	0	0
CCOC(=O)CN1C(=O)/C(=C/c2ccccc2Br)Oc2ccccc21	0	0	0	0	0	0
O=C(O)CCCn1c(O)c(C=C2N=c3ccccc3=N2)sc1=S	0	0	0	0	0	0
N#C/C(N=Nc1ccccc1O)=N\Nc1ccccc1O	0	0	58	74	85	33
Cc1oc(C(C)(C)C)cc1C(N)=O	0	0	0	0	0	0
Cc1ccccc1Nc1nc(-c2sc(NC(=O)c3cccc(Cl)c3)nc2C)cs1	0	0	-	60	77	-
CCN(CC)CCNc1ccc(CO)c2sc3ccccc3c(=O)c12	0	0	0	0	0	0
COc1ccc(CCNC(=O)CS(=O)(=O)c2cn(CC(=O)N(C(C)C)C(C)C)c3ccccc23)cc1OC	0	0	0	0	0	0
Cc1cccc(NC(=O)c2ccc(N3CCCCC3)c([N+](=O)[O-])c2)n1	0	73	0	0	76	0
COc1ccc(-c2cn3cccc(C)c3n2)cc1Br	0	68	0	59	0	0
O=C(NC(=S)NNC(=O)c1cc2ccccc2cc1O)c1ccco1	0	0	0	61	0	0
CCOC(=O)c1cnc2c(-c3cccc(Br)c3)cnn2c1C	0	55.3	0	0	0	0
CCN(CC(=O)Nc1cc(Cl)ccc1Cl)C(=O)c1ccc(-n2cccn2)cc1	-	0	0	0	0	0
CN(C(=O)CSc1nc2[nH]ncc2c(=O)[nH]1)c1ccccc1	0	0	0	0	0	0
COc1cc(N=Nc2cccc(S(N)(=O)=O)c2)c2ccccc2c1N	0	-	0	-	-	48.0
O=C(Nc1ccc([N+](=O)[O-])cn1)c1ccc2c(c1)OCO2	0	67	0	0	0	0
Cc1cc(OCC(=O)OC(C)C(=O)NC2CC2)c(C(C)C)cc1Cl (stereo not drawn)	-	-	0	-	-	0
Nc1ccc(Nc2nc(-c3cccs3)cs2)cc1	0	0	0	0	0	0
SMILES	Platelet DG rel	SENP7 inh	SENP8 block-1	SENP8 block-2	SENP6 block	SENP1 inh
O=C(Nc1nc2cc3c(cc2s1)OCCO3)c1ccc([N+](=O)[O-])o1	0	88	0	74	87	0
CCOc1cc(CNc2ccc(O)cc2)ccc1OCc1ccc(Cl)cc1Cl	0	71.7	75.4	0	0	0
CC1CCN(c2ccc(-c3cccc(NC(=O)C(F)(F)F)c3)nn2)CC1	0	0	0	0	0	0
Cc1ccccc1NC(C)C(=O)N/N=C/c1ccccc1OCc1cccc(Br)c1 (stereo not drawn)	0	0	0	0	0	0
CCN1C(=O)[C@H]2[C@@H](c3ccc(C(F)(F)F)cc3)N[C@]3(CCCN(Cc4ccc(C(F)(F)F)cc4)C3=O)[C@H]2C1=O	-	-	0	-	-	0
COc1ccc(/C=C2/SC(=S)N(NS(=O)(=O)c3ccccc3)C2=O)cc1	0	0	0	0	0	0
O=C(N=C1SC2CS(=O)(=O)CC2N1Cc1ccccc1)C1CC1 (stereo not drawn)	-	-	0	-	-	0
CC1=NC(=O)C(N=Nc2ccccc2C(=O)O)N1c1ccccc1 (stereo not drawn)	0	0	48.0	0	0	0
